# Active and inactive are the calls of the source. The calls are words filed in the database; no cut-off is given here.
# Columns and labels:
# PC-12 = assay: Inhibition of corticosterone-induced rat PC12 cells lesions assessed as protection rate at 1.25 uM after 24 hrs by MTT assay; assay type: functional; design: scale not given: the % may be the effect or the level left
# Method in brief: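 Rat PC12 cells injured with corticosterone and co-treated with compound at 1.25 μM, absorbance read 24 h after treatment. Protection rate = (A_d − A_c)/A_c × 100%, where A_c is the mean absorbance of corticosterone-only controls and A_d that of corticosterone plus compound. Six independent experiments, ± SD.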
# [1] = Cytotoxicity against human L02 cells assessed as inhibitory rate at 80 uM after 24 hrs by MTT assay; assay type: cell-based; details: read-out: INH
# Method in brief: (§1)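 Human normal liver L02 cells and human embryonic kidney 293 cells treated with compound at 80 μM for 24 h. Viability of untreated cells taken as 100%; inhibitory rate reported as mean ± SD of three independent experiments.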
# [2] = Octanol-water partition coefficient, log P of the compound; assay type: physicochemical
# [3] = Cytotoxicity against human HEK293 cells assessed as inhibitory rate at 80 uM after 24 hrs by MTT assay; assay type: cell-based; details: read-out: INH; method in brief: as §1
# Mus musculus = assay: Antidepressant activity in C57 mouse assessed as decrease in immobility time at 32 mg/kg, ip on days 2 to 15 by forced swimming test; assay type: functional, organism-based; design: dose 32 mg/kg
Structure (SMILES),Activity (PC-12) [%],"cytotoxicity at 24 h, 80 µM [1] [%]",logP [2],"cytotoxicity at 24 h, 80 µM [3] [%]",Activity (Mus musculus)
CNCCC(Oc1ccc(C(F)(F)F)cc1)c1ccccc1 (stereo not drawn) [FLUOXETINE],19.7,–,–,–,–
COc1ccc2cccc(CCNC(=O)N3CCN(C(=O)OC(C)(C)C)CC3)c2c1,6.3,3,1.06,13.3,–
COc1ccc2cccc(CCNC(=O)CC(C)(C)CC(=O)O)c2c1,6.3,5.7,1.75,34.1,–
COc1ccc2cccc(CCNC(=O)N3CCC(c4ccccc4)CC3)c2c1,2.5,8.6,2.05,16.5,–
COc1ccc2cccc(CCN3C(=O)CCC3=O)c2c1,-16.8,8.5,1.87,8.1,–
COc1ccc2cccc(CCNC(=O)/C(Cl)=C(\Cl)C(=O)O)c2c1,-8.4,3.8,1.18,18.6,–
COc1ccc2cccc(CCN3C(=O)C(C)=C(C)C3=O)c2c1,34.2,13.8,1.53,9.6,Active
COc1ccc2cccc(CCNC(=O)N3CCCCC3)c2c1,-11.5,22.6,2.81,16.6,–
COc1ccc2cccc(CCNC(=O)/C=C/C(=O)O)c2c1,23.2,3.4,1.54,33,inactive
COc1ccc2cccc(CCNC(=O)CC3(CC(=O)O)CCCC3)c2c1,-17.5,4.1,-1.17,13.4,–
COc1ccc2cccc(CCNC(=O)/C(C)=C(\C)C(=O)O)c2c1,2.8,5.8,2.01,13.2,–
CCN1CCN(C(=O)NCCc2cccc3ccc(OC)cc23)CC1,-7.7,3.1,1.35,3.9,–
COc1ccc2cccc(CCNC(=O)N3CCN(C)CC3)c2c1,13.6,20.1,1.88,46.6,–
COc1ccc2cccc(CCN3C(=O)c4ccc(Br)cc4C3=O)c2c1,-10.5,9.1,2.57,11.5,–
COc1ccc2cccc(CCNC(C)=O)c2c1 [AGOMELATINE],26.2,20.2,1.62,26.6,–
COc1ccc2cccc(CCN3C(=O)C(Cl)=C(Cl)C3=O)c2c1,-12.8,3.4,1.99,17.2,–
COc1ccc2cccc(CCNC(=O)CCC(=O)O)c2c1,11,3.1,1.35,13.9,–
COc1ccc2cccc(CCNC(=O)N3CCCC3)c2c1,9.8,19.3,-0.52,28.4,–
COc1ccc2cccc(CCN3C(=O)CC(C)(C)CC3=O)c2c1,-50.3,10.4,2.78,41.9,–
COc1ccc2cccc(CCNC(=O)N(C)CCO)c2c1,-19.5,5.5,1.12,7.1,–
COc1ccc2cccc(CCNC(=O)N3CCC3)c2c1,15.7,18.4,1.56,28.4,–
